# Measured values from ChEMBL document CHEMBL1132860 (Bioorg Med Chem Lett, 2000).
# Experiments:
# [1] = target: T1, Alpha-2C adrenergic receptor (Homo sapiens, UniProt P18825); experiment: biochemical; type: cell-based, CHO
# T1 sequence (P18825 whole entry): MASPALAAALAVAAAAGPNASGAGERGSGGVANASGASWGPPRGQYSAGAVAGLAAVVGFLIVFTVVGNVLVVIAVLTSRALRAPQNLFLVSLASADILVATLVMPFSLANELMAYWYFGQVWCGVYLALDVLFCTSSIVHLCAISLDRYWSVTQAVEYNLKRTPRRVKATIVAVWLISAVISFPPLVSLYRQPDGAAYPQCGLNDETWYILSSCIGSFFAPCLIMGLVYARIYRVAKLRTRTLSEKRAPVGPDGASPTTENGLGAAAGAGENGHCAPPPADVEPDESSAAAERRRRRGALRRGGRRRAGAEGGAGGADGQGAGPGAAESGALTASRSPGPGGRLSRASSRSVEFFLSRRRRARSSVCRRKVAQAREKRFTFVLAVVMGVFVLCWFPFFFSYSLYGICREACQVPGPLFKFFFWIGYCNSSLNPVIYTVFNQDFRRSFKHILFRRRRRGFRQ
# [2] = target: T2, Alpha-2A adrenergic receptor (Homo sapiens, UniProt P08913); experiment: Binding affinity at human Alpha-2A adrenergic receptor in CHO cells by [3H]rauwolscine (1 nM) displacement.; type: cell-based
# T2 sequence (P08913 whole entry): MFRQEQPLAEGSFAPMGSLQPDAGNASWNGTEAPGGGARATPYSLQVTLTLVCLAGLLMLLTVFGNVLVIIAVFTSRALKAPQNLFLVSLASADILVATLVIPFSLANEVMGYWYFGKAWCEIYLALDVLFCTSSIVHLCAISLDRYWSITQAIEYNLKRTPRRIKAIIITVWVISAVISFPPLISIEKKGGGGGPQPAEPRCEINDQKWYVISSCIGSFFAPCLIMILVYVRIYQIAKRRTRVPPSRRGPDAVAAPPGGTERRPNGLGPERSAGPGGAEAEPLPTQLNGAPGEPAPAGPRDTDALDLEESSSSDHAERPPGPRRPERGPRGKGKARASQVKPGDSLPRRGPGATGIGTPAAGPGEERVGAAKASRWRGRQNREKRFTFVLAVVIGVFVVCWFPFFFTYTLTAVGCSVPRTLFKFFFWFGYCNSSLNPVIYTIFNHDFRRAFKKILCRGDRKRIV
# Method in brief: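 Membranes from CHO cells stably expressing the human receptor, with 1 nM [3H]rauwolscine as radioligand. Nonspecific binding was defined with 1 μM oxymethazoline. Compounds were tested over 10^-5 to 10^-11. Inhibition curves were fitted as sigmoids by non-linear regression using polynomials, and pIC50 (−log IC50) was read from the curves.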
# [3] = target: T3, Alpha-1A adrenergic receptor (Homo sapiens, UniProt P35348); experiment: Binding affinity at human Alpha-1A adrenergic receptor in CHO cells uby [3H]prazosin (0.25 nM) displacement.; type: cell-based
# T3 sequence (P35348 whole entry): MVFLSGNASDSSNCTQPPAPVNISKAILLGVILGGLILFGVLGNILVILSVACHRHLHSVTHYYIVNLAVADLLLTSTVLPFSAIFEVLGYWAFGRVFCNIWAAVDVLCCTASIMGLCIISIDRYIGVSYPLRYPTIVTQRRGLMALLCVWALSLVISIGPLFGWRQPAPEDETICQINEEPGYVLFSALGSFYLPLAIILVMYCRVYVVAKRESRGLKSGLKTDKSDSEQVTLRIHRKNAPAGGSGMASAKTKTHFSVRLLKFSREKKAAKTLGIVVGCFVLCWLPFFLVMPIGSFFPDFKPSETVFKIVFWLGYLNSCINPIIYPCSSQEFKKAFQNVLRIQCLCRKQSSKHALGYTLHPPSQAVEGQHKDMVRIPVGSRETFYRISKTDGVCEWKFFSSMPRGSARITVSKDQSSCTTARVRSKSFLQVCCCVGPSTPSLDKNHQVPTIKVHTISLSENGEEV
# Rattus norvegicus [4] = experiment: Inhibition of clonidine (0.04 mg/kg) induced anti diarrhoeal effects in rats following s.c. administration.; type: functional; parameters: unit not given here
# [5] = target: T4, Alpha-2B adrenergic receptor (Homo sapiens, UniProt P18089); experiment: Binding affinity at human Alpha-2B adrenergic receptor in CHO cells by [3H]rauwolscine (1 nM) displacement.; type: cell-based
# T4 sequence (P18089 whole entry): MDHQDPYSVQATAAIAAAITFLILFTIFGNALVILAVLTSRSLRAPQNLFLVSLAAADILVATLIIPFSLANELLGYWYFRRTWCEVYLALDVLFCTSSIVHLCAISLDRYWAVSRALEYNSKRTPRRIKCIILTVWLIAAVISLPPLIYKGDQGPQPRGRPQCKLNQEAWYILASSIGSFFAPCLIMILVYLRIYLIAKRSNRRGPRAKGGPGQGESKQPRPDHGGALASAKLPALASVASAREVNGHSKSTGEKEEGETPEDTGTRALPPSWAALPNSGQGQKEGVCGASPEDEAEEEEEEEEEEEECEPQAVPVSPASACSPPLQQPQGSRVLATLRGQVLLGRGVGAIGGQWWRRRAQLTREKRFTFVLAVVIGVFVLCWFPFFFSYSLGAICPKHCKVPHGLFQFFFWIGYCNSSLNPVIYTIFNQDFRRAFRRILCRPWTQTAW
# Rattus norvegicus [6] = experiment: Inhibition of Xylazine (15 mg/kg i.v.) induced loss of righting reflex in rats following i.v. administration.; type: functional; parameters: unit not given here
SMILES,IC50 [1],IC50 [2],IC50 [3],IC50 [5],Activity (Rattus norvegicus [4]),Activity (Rattus norvegicus [6])
Cc1nc2ccccn2c(=O)c1CCN1CCc2oc3c(Cl)cccc3c2C1,2.24 nM,0.891 nM,282 nM,4.37 nM,0.63,2.5
Cc1nc2ccccn2c(=O)c1CCN1CCc2sc3ccccc3c2C1,14.1 nM,1.74 nM,214 nM,11.5 nM,10,2.5
Cc1nc2c(Cl)cc(C(F)(F)F)cn2c(=O)c1CCN1CCc2oc3ccccc3c2C1,,1.17 nM,5890 nM,1.95 nM,,
CN1CCN2c3ncccc3Cc3ccccc3C2C1 (stereo not drawn) [MIRTAZAPINE],200 nM,,,,>10,2.5
c1ccc2c(c1)OCC(C1=NCCN1)O2 (stereo not drawn) [IDAZOXAN],,,,,0.63,0.63
COc1cc2nc(C)c(CCN3CCc4oc5ccccc5c4C3)c(=O)n2cc1OC,57.5 nM,3.55 nM,5250 nM,195 nM,>0.63,>10
Cc1nc2ccccn2c(=O)c1CCCN1CCc2oc3ccccc3c2C1,6.61 nM,10.2 nM,813 nM,10.7 nM,>2.5,>10
O=c1c(CCN2CCc3oc4ccccc4c3C2)c(Cc2ccccc2)nc2ccccn12,2.69 nM,2.19 nM,204 nM,4.17 nM,>2.5,>10
Cc1nc2ccccn2c(=O)c1CCN1CCc2oc3ccc(Cl)cc3c2C1,27.5 nM,3.89 nM,,79.4 nM,>2.5,10

# Continued, in another order:
IC50 [1],IC50 [2],IC50 [3],IC50 [5],SMILES,Activity (Rattus norvegicus [4]),Activity (Rattus norvegicus [6])
0.724 nM,0.214 nM,724 nM,0.955 nM,Cc1nc2ccc(Cl)cn2c(=O)c1CCN1CCc2oc3ccccc3c2C1,0.63,0.04
0.708 nM,0.295 nM,115 nM,2.04 nM,COc1cccn2c(=O)c(CCN3CCc4oc5ccccc5c4C3)c(C)nc12,0.63,0.63
1.29 nM,0.347 nM,288 nM,1.55 nM,Cc1ccc2nc(C)c(CCN3CCc4oc5ccccc5c4C3)c(=O)n2c1,0.63,0.16
1.62 nM,0.692 nM,245 nM,1.74 nM,Cc1nc2c(O)cccn2c(=O)c1CCN1CCc2oc3ccccc3c2C1,2.5,5
1.32 nM,0.603 nM,692 nM,2.14 nM,Cc1nc2c(C)cccn2c(=O)c1CCN1CCc2oc3ccccc3c2C1,2.5,10
1.2 nM,0.447 nM,112 nM,2.57 nM,Cc1ccn2c(=O)c(CCN3CCc4oc5ccccc5c4C3)c(C)nc2c1,2.5,0.63
0.692 nM,0.355 nM,891 nM,1.35 nM,Cc1nc2ccc(Br)cn2c(=O)c1CCN1CCc2oc3ccccc3c2C1,2.5,0.16
,0.589 nM,2570 nM,,Cc1nc2c(Cl)cc(Cl)cn2c(=O)c1CCN1CCc2oc3ccccc3c2C1,>2.5,>10
0.617 nM,0.24 nM,479 nM,2.09 nM,Cc1nc2ccc(I)cn2c(=O)c1CCN1CCc2oc3ccccc3c2C1,>2.5,10
0.851 nM,0.339 nM,240 nM,2.63 nM,Cc1cc(C)n2c(=O)c(CCN3CCc4oc5ccccc5c4C3)c(C)nc2c1,>2.5,>10
1.7 nM,0.55 nM,347 nM,2.57 nM,Cc1nc2ccccn2c(=O)c1CCN1CCc2oc3ccccc3c2C1 [LUSAPERIDONE],0.31,0.04
1.07 nM,0.288 nM,398 nM,1.48 nM,Cc1nc2cccc(C)n2c(=O)c1CCN1CCc2oc3ccccc3c2C1,2.5,0.63
